# pEC50: −log10 of the molar value.
# Key:
# Cannabinoid receptor 2 [1] = molecular target: T1, Cannabinoid receptor 2 (Homo sapiens, UniProt P34972); test: Agonist activity at human recombinant CB2 receptor expressed in CHO-K1 cells assessed as inhibition of forskolin-stimulated intracellular cAMP level relative to CP-55940; type: functional, cell-based
# Procedure, shortened: (§1)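 CHO-K1 cells stably expressing human or rat CB1 or CB2 were used. Compounds were diluted from DMSO into HBSS/HEPES/BSA buffer containing 60 µM forskolin, then combined with 5000 cells/well plus Alexa647 anti-cAMP antibody, 1 h at room temperature. A biotinylated-cAMP detection mix was added for another 1 h. Emission at 665 nm gave concentration-response curves and EC50; Emax is expressed as a percentage of the reference agonist maximum.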
# Cannabinoid receptor 2 [2] = molecular target: T2, Cannabinoid receptor 2 (Rattus norvegicus, UniProt Q9QZN9); test: Agonist activity at rat recombinant CB2 receptor expressed in CHO-K1 cells assessed as inhibition of forskolin-stimulated intracellular cAMP level; type: functional, cell-based; procedure, shortened: as §1
# T2 sequence (Q9QZN9 whole entry): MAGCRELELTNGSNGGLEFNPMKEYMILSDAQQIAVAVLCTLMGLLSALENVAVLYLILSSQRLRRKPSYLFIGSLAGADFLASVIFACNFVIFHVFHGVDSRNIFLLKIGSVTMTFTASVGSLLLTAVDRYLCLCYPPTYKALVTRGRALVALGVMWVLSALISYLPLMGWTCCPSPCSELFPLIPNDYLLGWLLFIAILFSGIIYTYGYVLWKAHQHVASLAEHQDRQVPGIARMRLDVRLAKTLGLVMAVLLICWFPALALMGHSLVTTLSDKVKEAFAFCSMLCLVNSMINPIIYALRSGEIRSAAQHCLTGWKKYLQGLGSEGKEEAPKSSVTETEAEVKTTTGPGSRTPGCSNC
# Cannabinoid receptor 2 [3] = molecular target: T1, Cannabinoid receptor 2; test: Agonist activity at human recombinant CB2 receptor expressed in Sf9 cells by GTP-europium binding assay
# Procedure, shortened: (§2)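 Membranes were from Sf9 insect cells cotransfected with CB1 or CB2 plus Gαi3 (Bmax 1.7 pmol/mL). Compound (0.01 nM–10 µM, 1% DMSO final) was added to buffer with Hepes, BSA, 10 mM MgCl2, 150 mM NaCl, 5 µM GDP, 10 nM GTP-europium, saponin and membranes (CB1 4.5 µg/well, CB2 14 µg/well). 100% efficacy was set by 3 µM reference agonist.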
# Cannabinoid receptor 1 [4] = molecular target: Cannabinoid receptor 1 (Rattus norvegicus, UniProt P20272); test: Agonist activity at rat recombinant CB1 receptor expressed in CHO-K1 cells assessed as inhibition of forskolin-stimulated intracellular cAMP level; type: functional, cell-based
# Procedure, shortened: as §1, with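 “h.” for “h. Emission at 665 nm gave concentration-response curves and EC50; Emax is expressed as a percentage of the reference agonist maximum.”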
# Cannabinoid receptor 1 [5] = molecular target: T3, Cannabinoid receptor 1 (Homo sapiens, UniProt P21554); test: Agonist activity at human recombinant CB1 receptor expressed in Sf9 cells by GTP-europium binding assay relative to CP-55940
# Procedure, shortened: as §2, with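 “µg/well). Incubation was 45 min at room temperature, then filtration and washing, with fluorescence read at 615 nm.” for “µg/well).”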
# [6] = molecular target: T4, Cannabinoid receptor 2 (Rattus norvegicus) (UniProt Q9QZN9); test: Agonist activity at rat recombinant CB2 receptor expressed in CHO-K1 cells assessed as inhibition of forskolin-stimulated intracellular cAMP level relative to CP-55940; type: functional, cell-based; procedure, shortened: as §1
# T4 sequence (whole entry): T2 sequence (Q9QZN9 whole entry)
# Cannabinoid receptor 1 [7] = molecular target: T3, Cannabinoid receptor 1; test: Agonist activity at human recombinant CB1 receptor expressed in CHO-K1 cells assessed as inhibition of forskolin-stimulated intracellular cAMP level; type: functional, cell-based
# Procedure, shortened: as §1, with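 “h.” for “h. Emission at 665 nm gave concentration-response curves and EC50; Emax is expressed as a percentage of the reference agonist maximum.”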
# Cannabinoid receptor 1 [8] = molecular target: T3, Cannabinoid receptor 1; test: Agonist activity at human CB1 receptor expressed in Sf9 cells by GTP-europium binding assay; procedure, shortened: as §2
# Cannabinoid receptor 2 [9] = molecular target: T1, Cannabinoid receptor 2; test: Agonist activity at human recombinant CB2 receptor expressed in Sf9 cells by GTP-europium binding assay relative to CP-55940
# Procedure, shortened: as §2, with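 “µg/well). Incubation was 45 min at room temperature, then filtration and washing, with fluorescence read at 615 nm.” for “µg/well).”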
# Cannabinoid receptor 2 [10] = molecular target: T1, Cannabinoid receptor 2; test: Agonist activity at human recombinant CB2 receptor expressed in CHO-K1 cells assessed as inhibition of forskolin-stimulated intracellular cAMP level; type: functional, cell-based
# Procedure, shortened: as §1, with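 “h.” for “h. Emission at 665 nm gave concentration-response curves and EC50; Emax is expressed as a percentage of the reference agonist maximum.”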
# [11] = molecular target: Cannabinoid receptor 1 (Rattus norvegicus) (UniProt P20272); test: Agonist activity at rat recombinant CB1 receptor expressed in CHO-K1 cells assessed as inhibition of forskolin-stimulated intracellular cAMP level relative to CP-55940; type: functional, cell-based; procedure, shortened: as §1
# Cannabinoid receptor 1 [12] = molecular target: T3, Cannabinoid receptor 1; test: Agonist activity at human recombinant CB1 receptor expressed in CHO-K1 cells assessed as inhibition of forskolin-stimulated intracellular cAMP level relative to CP-55940; type: functional, cell-based; procedure, shortened: as §1
# Chain of Cannabinoid receptor 1 (Rattus norvegicus) (P20272 whole entry): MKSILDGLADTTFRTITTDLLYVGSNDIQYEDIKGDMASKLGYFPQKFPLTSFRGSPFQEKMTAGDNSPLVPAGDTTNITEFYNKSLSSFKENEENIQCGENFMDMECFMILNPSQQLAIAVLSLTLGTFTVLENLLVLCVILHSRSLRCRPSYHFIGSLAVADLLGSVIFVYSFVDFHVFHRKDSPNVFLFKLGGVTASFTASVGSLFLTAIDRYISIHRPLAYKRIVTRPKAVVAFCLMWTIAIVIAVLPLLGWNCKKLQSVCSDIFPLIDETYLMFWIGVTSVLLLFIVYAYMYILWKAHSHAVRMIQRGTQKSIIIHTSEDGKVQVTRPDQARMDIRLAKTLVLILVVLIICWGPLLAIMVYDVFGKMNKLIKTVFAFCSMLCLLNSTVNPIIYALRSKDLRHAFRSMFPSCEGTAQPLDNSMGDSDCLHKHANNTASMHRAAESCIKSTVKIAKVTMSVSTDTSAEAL
# Chain of Cannabinoid receptor 1 (Rattus norvegicus, UniProt P20272) (P20272 whole entry): as above
# T3 sequence (P21554 whole entry): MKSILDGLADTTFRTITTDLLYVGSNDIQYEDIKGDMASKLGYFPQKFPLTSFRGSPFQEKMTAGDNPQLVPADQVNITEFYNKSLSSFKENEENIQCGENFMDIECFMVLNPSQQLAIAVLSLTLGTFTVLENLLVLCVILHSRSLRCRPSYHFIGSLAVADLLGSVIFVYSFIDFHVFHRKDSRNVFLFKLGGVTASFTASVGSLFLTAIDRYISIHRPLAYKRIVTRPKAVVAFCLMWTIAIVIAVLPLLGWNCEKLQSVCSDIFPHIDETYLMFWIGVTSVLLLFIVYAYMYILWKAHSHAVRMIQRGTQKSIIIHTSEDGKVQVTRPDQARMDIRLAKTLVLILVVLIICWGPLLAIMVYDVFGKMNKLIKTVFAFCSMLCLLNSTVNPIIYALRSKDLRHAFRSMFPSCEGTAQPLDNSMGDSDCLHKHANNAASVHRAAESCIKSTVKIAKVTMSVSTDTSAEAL
# T1 sequence (P34972 whole entry): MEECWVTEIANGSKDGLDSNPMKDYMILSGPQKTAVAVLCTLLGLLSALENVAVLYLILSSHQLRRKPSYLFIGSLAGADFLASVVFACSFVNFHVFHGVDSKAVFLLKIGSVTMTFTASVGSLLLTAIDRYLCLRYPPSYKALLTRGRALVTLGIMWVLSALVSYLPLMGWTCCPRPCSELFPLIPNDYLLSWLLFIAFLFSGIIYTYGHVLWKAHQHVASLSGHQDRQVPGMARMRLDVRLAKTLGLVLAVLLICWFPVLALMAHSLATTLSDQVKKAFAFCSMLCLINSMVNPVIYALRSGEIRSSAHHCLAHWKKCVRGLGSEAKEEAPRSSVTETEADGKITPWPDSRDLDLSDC
SMILES,Emax (Cannabinoid receptor 2 [1]),pEC50 (Cannabinoid receptor 2 [2]),pEC50 (Cannabinoid receptor 2 [3]),pEC50 (Cannabinoid receptor 1 [4]),Emax (Cannabinoid receptor 1 [5]),Emax [6],pEC50 (Cannabinoid receptor 1 [7]),pEC50 (Cannabinoid receptor 1 [8]),Emax (Cannabinoid receptor 2 [9]),pEC50 (Cannabinoid receptor 2 [10]),Emax [11],Emax (Cannabinoid receptor 1 [12])
CC(C)(C)c1cc(NCCCc2nc(-c3ccc(F)cc3Cl)no2)no1,90%,6.72,7.57,< 6.00,33%,82%,< 6.00,6.17,110%,6.89,,
CCn1c2ccccc2c2cc(NC(=O)CCc3nc(-c4ccccc4)no3)ccc21,,,6.82,,,,,,100%,,,
O=C(CCc1nc(-c2ccc(F)cc2Cl)no1)Nc1ccc(C(F)(F)F)nc1,96%,7.14,7.01,< 6.00,17%,95%,< 6.00,5.55,120%,7.11,,
Fc1ccc(-c2noc(CCCNc3nc4ccc(Cl)cc4s3)n2)c(Cl)c1,87%,6.54,6.77,< 6.00,16%,66%,< 6.00,5.48,100%,6.96,45%,25%
CC(C)c1ccc(NC(=O)CCc2nc(-c3ccc(F)cc3Cl)no2)cc1,,,8.00,,23%,,,5.70,130%,,,
Fc1ccc(-c2noc(CCCOc3cnc4ccc(Cl)cc4c3)n2)c(Cl)c1,99%,8.29,8.14,7.08,92%,99%,6.00,5.96,110%,8.44,98%,48%
CCn1c2ccccc2c2cc(NC(=O)CCc3cc(-c4ccccc4F)n(C)n3)ccc21,,,< 5.00,,,,,< 5.00,,,,
CCn1c2ccccc2c2cc(NC(=O)CCc3cc(-c4ccccc4F)[nH]n3)ccc21,,,< 5.00,,,,,< 5.00,,,,
CCn1c2ccccc2c2cc(NC(=O)CCc3nc(-c4cccc(Cl)c4)no3)ccc21,,,6.39,,,,,< 5.00,87%,,,
CCn1c2ccccc2c2cc(NC(=O)CCc3nc(C4CCOCC4)no3)ccc21,98%,9.42,7.38,6.82,,100%,< 6.00,< 5.00,94%,8.62,110%,23%
CCn1c2ccccc2c2cc(NC(=O)CCc3nc(-c4ccccc4Cl)no3)ccc21,,,8.22,,,,,< 5.00,100%,,,
CCn1c2ccccc2c2cc(NC(=O)CCc3nc(-c4ccncc4C#N)no3)ccc21,100%,8.89,8.42,< 6.00,,110%,< 6.00,< 5.00,110%,< 8.59,,
O=C(CCc1nc(-c2ccc(F)cc2Cl)no1)Nc1ccc(C(F)(F)F)cc1,94%,7.24,7.12,< 6.00,,90%,< 6.00,< 5.00,120%,7.42,,
CCn1c2ccccc2c2cc(NC(=O)CCc3nc(-c4ccccc4C(C)C)no3)ccc21,,,6.17,,,,,< 5.00,88%,,,
CCn1c2ccccc2c2cc(NC(=O)CCc3nc(-c4ccc(F)cc4)no3)ccc21,95%,8.49,8.01,6.19,55%,90%,6.48,5.92,95%,8.32,65%,24%
CCn1c2ccccc2c2cc(NC(=O)CCc3nc(-c4ccc(F)cc4C#N)no3)ccc21,110%,9.89,9.07,6.62,39%,130%,< 6.00,6.15,120%,9.48,84%,12%
O=C(CCc1nc(-c2ccc(F)cc2Cl)no1)Nc1ccc(C(F)(F)F)c(Cl)c1,97%,7.10,7.21,< 6.00,,100%,< 6.00,< 5.00,120%,7.60,,
CC(C)(C)c1ncc(NC(=O)CCc2nc(-c3ccc(F)cc3Cl)no2)cn1,97%,8.89,8.27,6.24,,99%,< 6.00,< 5.00,91%,8.54,67%,
CCn1c2ccccc2c2cc(NC(=O)CCc3noc(-c4ccccc4F)n3)ccc21,,,6.72,,,,,< 5.00,76%,,,
CCCCCCC(C)(C)c1ccc([C@@H]2C[C@H](O)CC[C@H]2CCCO)c(O)c1 [CP-55940],,9.47,,,,,,,,,,
CCn1c2ccccc2c2cc(NC(=O)CCn3nnc(-c4ccccc4F)n3)ccc21,88%,7.01,6.70,< 6.00,,90%,< 6.00,< 5.00,93%,6.16,,
CCn1c2ccccc2c2cc(NC(=O)CCc3nc(-c4ccc(F)cc4Cl)no3)ccc21,100%,9.40,8.74,6.48,65%,98%,< 6.00,5.92,98%,9.22,79%,20%
CCn1c2ccccc2c2cc(NC(=O)CCc3nc(-c4ccccc4F)co3)ccc21,,,5.70,,,,,< 5.00,46%,,,
N#Cc1cc(NCCCc2nc(-c3ccc(F)cc3Cl)no2)cnc1OCC(F)(F)F,87%,6.89,7.51,< 6.00,24%,85%,< 6.00,5.89,110%,6.44,,
CCn1c2ccccc2c2cc(NC(=O)CCn3cc(-c4ccccc4F)nn3)ccc21,,,6.33,,,,,< 5.00,15%,,,
CCn1c2ccccc2c2cc(NC(=O)CCc3cc(-c4ccccc4F)no3)ccc21,,,6.57,,,,,< 5.00,64%,,,
CC(C)(C)c1cc(NC(=O)CCc2nc(-c3ccc(F)cc3Cl)no2)no1,96%,9.40,9.70,6.77,103%,100%,< 6.00,5.80,120%,9.15,110%,48%
CCn1c2ccccc2c2cc(NC(=O)CCc3nc(-c4ccc(F)cc4C)no3)ccc21,100%,9.57,10.05,6.55,24%,110%,< 6.00,5.85,120%,9.33,81%,

# Reference: ChEMBL document CHEMBL1156631 (J Med Chem, 2008)
